According to ChEMBL document CHEMBL1156517, “Targeting thyroid hormone receptor-beta agonists to the liver reduces cholesterol and triglycerides and improves the therapeutic index” (Proc Natl Acad Sci U S A, 2007):
The source made the active and inactive calls. No cut-off for these calls is given here.

Columns and labels:
[1] = tested on: Rattus norvegicus; assay: Toxicity in Sprague-Dawley rat assessed as suppression of thyroid hormone axis measured by decrease in free 3,5,3',5'-triiodo-L-thyronine level at 1 mg/kg, po after 7 weeks; assay type: organism-based; set-up: dose 1 mg/kg, route oral; settings: in vivo, 1176 h
In short: (§1)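 Male SD rats (n = 5–6 per group; baseline group n = 8) given vehicle (0.5% CMC/1% Lutrol F68) or drug orally once daily. One group per cohort weighed and killed by decapitation without anesthesia after 1, 2, 4 and 7 weeks. Trunk-blood serum assayed for total/free T3 and T4; TSH by [125I] radioimmunoassay with magnetic separation. Pituitary TSHβ mRNA also measured.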

[2] = tested on: Rattus norvegicus; assay: Toxicity in Sprague-Dawley rat assessed as suppression of thyroid hormone axis measured by decrease in serum TSH level at 1 mg/kg, po after 7 weeks; assay type: organism-based; set-up: dose 1 mg/kg, route oral; settings: in vivo, 1176 h; in short: as §1
[3] = tested on: Rattus norvegicus; assay: Toxicity in Sprague-Dawley rat assessed as suppression of thyroid hormone axis measured by decrease in TSH-beta mRNA level at 1 mg/kg, po after 7 weeks; assay type: organism-based; set-up: dose 1 mg/kg, route oral; settings: in vivo, 1176 h; in short: as §1
[4] = tested on: Mus musculus; assay: Decrease in cholesterol level in wild-type C57BL/6 mouse at 5 mg/kg/day once daily for 7 days; assay type: functional, organism-based
[5] = tested on: Mus musculus; assay: Decrease in liver triglyceride level in po dosed diet-induced obese C57BL/6 mouse after 14 days; assay type: functional; set-up: scale not given: the % may be the effect or the level left
In short: (§2)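 DIO mice were male C57BL/6 fed a 60%-fat (by kcal) diet from about 4 weeks of age for about 170 days. They were grouped (n = 8) to match cholesterol and body weight. Dosing was oral, once daily for 2 weeks, in 0.5% CMC/1% Lutrol F68. At kill, blood was taken by cardiac puncture for plasma TGs. The liver was removed and weighed, and hepatic TGs were measured.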

[6] = tested on: Mus musculus; assay: Decrease in cholesterol level in LDLR deficient C57BL/6 mouse at 0.5 mg/kg/day once daily for 7 days; assay type: functional, organism-based
[7] = tested on: Mus musculus; assay: Decrease in cholesterol level in LDLR deficient C57BL/6 mouse at 5 mg/kg/day once daily for 7 days; assay type: functional, organism-based
[8] = tested on: Mus musculus; assay: Decrease in liver weight in po dosed diet-induced obese C57BL/6 mouse after 14 days; assay type: functional; set-up: scale not given: the % may be the effect or the level left; in short: as §2
[9] = tested on: Mus musculus; assay: Decrease in body weight in diet-induced obese C57BL/6 mouse at 0.03 mg/kg, po; assay type: functional; set-up: scale not given: the % may be the effect or the level left
[10] = tested on: Mus musculus; assay: Decrease in cholesterol level in wild-type C57BL/6 mouse at 0.5 mg/kg/day once daily for 7 days; assay type: functional, organism-based
[11] = tested on: Mus musculus; assay: Reduction in plasma cholesterol level in po dosed diet-induced obese C57BL/6 mouse after 2 weeks; assay type: functional; set-up: scale not given: the % may be the effect or the level left
In short: (§3)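 Male C57BL/6 mice, about 4 weeks old, fed a high-fat diet (60% kcal fat) for about 170 days. Assigned to groups (n = 8) matched for cholesterol and body weight. Dosed orally once daily in 0.5% CMC/1% Lutrol F68 for 2 weeks. Baseline blood taken by tail nick. At end, cardiac-puncture blood used for cholesterol, TGs, glucose and thyroid hormones; liver weighed and hepatic TGs measured.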

[12] = tested on: Rattus norvegicus; assay: Toxic cardiac effect on Sprague-Dawley rat assessed as increase in heart rate at >= 1 mg/kg/day, po for 7 days; assay type: toxicity, organism-based; set-up: route oral; settings: in vivo, 168 h
In short: (§4)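 Male SD rats (n = 6 per group) dosed daily by oral gavage for 7 days; vehicle group included. On day 7, rats anesthetized with isoflurane; catheter-tip transducer inserted into left ventricle via right carotid artery. LV pressure, LV dP/dt and heart rate (lead I ECG) recorded digitally. Systolic/diastolic aortic pressure taken by retracting catheter into proximal aorta.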

[13] = tested on: Rattus norvegicus; assay: Toxic cardiac effect on Sprague-Dawley rat assessed as increase in first derivative of left ventricular pressure at >= 1 mg/kg/day, po for 7 days; assay type: toxicity, organism-based, Heart left ventricle; set-up: route oral; settings: in vivo, 168 h; in short: as §4
[14] = tested on: Rattus norvegicus; assay: Toxic cardiac effect on Sprague-Dawley rat assessed as increase in systolic aortic pressure at >= 1 mg/kg/day, po for 7 days; assay type: toxicity, organism-based; set-up: route oral; settings: in vivo, 168 h; in short: as §4
[15] = tested on: Rattus norvegicus; assay: Toxic cardiac effect in Sprague-Dawley rat assessed as increase in heart rate at 1 mg/kg/day, po; assay type: toxicity, organism-based; set-up: route oral; settings: in vivo; in short: as §4
[16] = tested on: Rattus norvegicus; assay: Toxic cardiac effect in Sprague-Dawley rat assessed as increase in first derivative of left ventricular pressure at 1 mg/kg/day, po; assay type: toxicity, organism-based, Heart left ventricle; set-up: route oral; settings: in vivo; in short: as §4
[17] = tested on: Rattus norvegicus; assay: Toxic cardiac effect in Sprague-Dawley rat assessed as increase in heart weight at 1 mg/kg/day, po; assay type: toxicity, organism-based; set-up: route oral; settings: in vivo
[18] = tested on: Rattus norvegicus; assay: Toxic cardiac effect on Sprague-Dawley rat assessed as decrease in body weight gain at 1 mg/kg/day, po; assay type: toxicity, organism-based; set-up: route oral; scale not given: the % may be the effect or the level left; settings: in vivo
[19] = tested on: Rattus norvegicus; assay: Toxicity in Sprague-Dawley rat assessed as suppression of thyroid hormone axis measured by decrease in total 3,5,3',5'-tetraiodo-L-thyronine level at 0.1 mg/kg, po after 7 weeks; assay type: organism-based; set-up: dose 0.1 mg/kg, route oral; settings: in vivo, 1176 h
[20] = tested on: Rattus norvegicus; assay: Toxicity in Sprague-Dawley rat assessed as suppression of thyroid hormone axis measured by decrease in free 3,5,3',5'-tetraiodo-L-thyronine level at 0.1 mg/kg, po after 7 weeks; assay type: organism-based; set-up: dose 0.1 mg/kg, route oral; settings: in vivo, 1176 h; in short: as §1
[21] = tested on: Rattus norvegicus; assay: Toxicity in Sprague-Dawley rat assessed as suppression of thyroid hormone axis measured by decrease in total […]-L-thyronine level at 0.1 mg/kg, po after 7 weeks; assay type: organism-based; set-up: dose 0.1 mg/kg, route oral; settings: in vivo, 1176 h
[22] = tested on: Rattus norvegicus; assay: Toxicity in Sprague-Dawley rat assessed as suppression of thyroid hormone axis measured by decrease in free 3,5,3',5'-triiodo-L-thyronine level at 0.1 mg/kg, po after 7 weeks; assay type: organism-based; set-up: dose 0.1 mg/kg, route oral; settings: in vivo, 1176 h; in short: as §1
[23] = tested on: Rattus norvegicus; assay: Toxicity in Sprague-Dawley rat assessed as suppression of thyroid hormone axis measured by decrease in serum TSH level at 0.1 mg/kg, po after 7 weeks; assay type: organism-based; set-up: dose 0.1 mg/kg, route oral; settings: in vivo, 1176 h; in short: as §1
[24] = tested on: Rattus norvegicus; assay: Toxicity in Sprague-Dawley rat assessed as suppression of thyroid hormone axis measured by decrease in TSH-beta mRNA level at 0.1 mg/kg, po after 7 weeks; assay type: organism-based; set-up: dose 0.1 mg/kg, route oral; settings: in vivo, 1176 h; in short: as §1
[25] = tested on: Rattus norvegicus; assay: Toxicity in Sprague-Dawley rat assessed as suppression of thyroid hormone axis measured by decrease in total 3,5,3',5'-tetraiodo-L-thyronine level at 1 mg/kg, po after 7 weeks; assay type: organism-based; set-up: dose 1 mg/kg, route oral; settings: in vivo, 1176 h
[26] = tested on: Rattus norvegicus; assay: Toxicity in Sprague-Dawley rat assessed as suppression of thyroid hormone axis measured by decrease in free 3,5,3',5'-tetraiodo-L-thyronine level at 1 mg/kg, po after 7 weeks; assay type: organism-based; set-up: dose 1 mg/kg, route oral; settings: in vivo, 1176 h; in short: as §1
[27] = tested on: Rattus norvegicus; assay: Toxicity in Sprague-Dawley rat assessed as suppression of thyroid hormone axis measured by assessed as decrease in total […]-L-thyronine level at 1 mg/kg, po after 7 weeks; assay type: organism-based; set-up: dose 1 mg/kg, route oral; settings: in vivo, 1176 h; in short: as §1
[28] = tested on: Mus musculus; assay: Effect on hepatic LDLR mRNA level in LDLR deficient C57BL/6 mouse at 0.5 mg/kg/day once daily for 7 days; assay type: functional
[29] = tested on: Mus musculus; assay: Effect on hepatic LDLR mRNA level in wild-type C57BL/6 mouse at 0.5 mg/kg/day once daily for 7 days; assay type: functional
[30] = tested on: Mus musculus; assay: Reduction in total 3,5,3',5'-tetraiodo-L-thyronine level in po dosed diet-induced obese C57BL/6 mouse; assay type: functional, organism-based; in short: as §3
[31] = tested on: Mus musculus; assay: Reduction in total […]-L-thyronine level in po dosed diet-induced obese C57BL/6 mouse; assay type: functional, organism-based; in short: as §3
[32] = tested on: Mus musculus; assay: Reduction in blood glucose level in po dosed diet-induced obese C57BL/6 mouse; assay type: functional, organism-based; in short: as §3
[33] = tested on: Mus musculus; assay: Increase in heart weight in po dosed diet-induced obese C57BL/6 mouse; assay type: functional, organism-based
[34] = organism: Rattus norvegicus; assay: Reduction in plasma cholesterol level in cholesterol fed Sprague-Dawley rat; assay type: functional
[35] = tested on: Rattus norvegicus; assay: Effect on malic enzyme mRNA expression in po dosed Sprague-Dawley rat liver; assay type: functional, organism-based; settings: TDE = time-dependent effect
In short: (§5)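 Killed 3, 8 and 24 h post-dose under 2.5% isoflurane. Pituitary and thyroid snap-frozen; liver, heart, soleus, spleen and kidney freeze-clamped. mRNA by quantitative real-time PCR, expressed as fold-change vs vehicle.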

[36] = tested on: Rattus norvegicus; assay: Effect on SREBP-1c mRNA expression in po dosed Sprague-Dawley rat liver; assay type: functional, organism-based; settings: TDE = time-dependent effect
[37] = tested on: Rattus norvegicus; assay: Effect on LDLR mRNA expression in po dosed Sprague-Dawley rat liver; assay type: functional, organism-based; settings: TDE = time-dependent effect
[38] = tested on: Rattus norvegicus; assay: Effect on type 1 iodothyronine deiodinase mRNA expression in po dosed Sprague-Dawley rat liver; assay type: functional, organism-based; settings: TDE = time-dependent effect; in short: as §5

In the case of `CC(C)c1cc(Oc2c(Cl)cc(CC(=O)O)cc2Cl)ccc1O`, the Activity [1] is reported as “Active”, the Activity [2] is reported as “Active” and the Activity [3] is reported as “Active”. The Activity [4] was “Active”, the Activity [5] was 33% and the Activity [6] was “inactive”. The Activity [7] was “inactive”, the Activity [8] was 33% and the Activity [9] was 3%. For the same molecule, the Activity [10] was “Active”, the Activity [11] was 67% and the Activity [12] was “Active”. For the same molecule, the Activity [13] was “Active”, the Activity [14] was “Active” and the Activity [15] was “Active”. The Activity [16] was “Active”, the Activity [17] was “Active” and the Activity [18] was 61%. For the same molecule, the Activity [19] was “Active”, the Activity [20] was “Active” and the Activity [21] was “Active”. For the same molecule, the Activity [22] was “Active”, the Activity [23] was “Active” and the Activity [24] was “Active”. For the same molecule, the Activity [25] was “Active”, the Activity [26] was “Active” and the Activity [27] was “Active”. The Activity [28] was -10.6%, the Activity [29] was -55.8% and the Activity [30] was “Active”. For the same molecule, the Activity [31] was “Active”, the Activity [32] was “Active” and the Activity [33] was “Active”. The ED50 [34] was 0.05 mg/kg, the Activity [35] was “tde” and the Activity [36] was “tde”. The Activity [37] was “tde” and the Activity [38] was “tde”.
